pIC50: −log10 of the molar value. Active and inactive are the calls of the source. No cut-off for these calls is given here.
Tests used:
A549 [1] = assay: Cell cycle arrest in human A549 cells assessed as accumulation at G2/M phase at 5 uM after 36 hrs by propidium iodide staining based flow cytometry (reference value: 7.62%); type: functional
A549 [2] = assay: Induction of apoptosis in human A549 cells assessed as late apoptotic cells at 10 uM after 36 hrs by Annexin V-FITC/propidium iodide staining based FACS analysis (reference value: 0.29%); type: functional
Summary of the method: (§1)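 A549 cells seeded at 2 × 10⁵ per well, incubated overnight, then treated at 0, 5 or 10 µM. The legend gives 36 or 48 h; the methods section states 24 h. Annexin V-FITC/PI kit staining followed by flow cytometry. Early and late apoptotic cells expressed as cumulative percentage relative to control.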

A549 [3] = assay: Cell cycle arrest in human A549 cells assessed as accumulation at G0/G1 phase at 0.5 uM after 36 hrs by propidium iodide staining based flow cytometry (reference value: 61.65%); type: functional
A549 [4] = assay: Cell cycle arrest in human A549 cells assessed as accumulation at G2/M phase after 36 hrs by propidium iodide staining based flow cytometry; type: functional
A549 [5] = assay: Cellular uptake in human A549 cells at 1 to 5 uM after 4 hrs by FACS analysis; type: ADME, cell-based; conditions: a549, 4 h
Summary of the method: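 A549 cells treated with 1 or 5 µM for 4 h; 8 and 16 h also examined. Cells trypsinized, pelleted, resuspended in PBS and analysed at once by FACS. Intrinsic compound fluorescence read with 400 nm excitation, at least 10000 cells per sample.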

A549 [6] = assay: Induction of DNA damage in human A549 cells assessed as increase in gamma-H2AX expression at 1 to 2.5 uM after 48 hrs by Western blot analysis; type: cell-based
Summary of the method: (§2)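 A549 cells grown to 80% confluency, treated with graded concentrations for 48 h, then lysed in Tris-HCl/NaCl/Triton X-100 buffer with protease inhibitors. 40 µg protein resolved on 12 or 15% SDS-PAGE and blotted to PVDF. Primary antibodies used at 1:1000 for 6-8 h, HRP anti-rabbit at 1:2000 for 2 h, ECL detection, β-actin as loading control.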

A549 [7] = assay: Induction of apoptosis in human A549 cells assessed as late apoptotic cells at 5 uM after 48 hrs by Annexin V-FITC/propidium iodide staining based FACS analysis (reference value: 0.62%); type: functional; summary of the method: as §1
A549 [8] = assay: Induction of apoptosis in human A549 cells assessed as early apoptotic cells at 5 uM after 36 hrs by Annexin V-FITC/propidium iodide staining based FACS analysis (reference value: 0.29%); type: functional; summary of the method: as §1
A549 [9] = assay: Cell cycle arrest in human A549 cells assessed as accumulation at G0/G1 phase at 5 uM after 36 hrs by propidium iodide staining based flow cytometry (reference value: 61.65%); type: functional
A549 [10] = assay: Induction of apoptosis in human A549 cells assessed as early apoptotic cells at 10 uM after 48 hrs by Annexin V-FITC/propidium iodide staining based FACS analysis (reference value: 0.94%); type: functional; summary of the method: as §1
[11] = Antiproliferative activity against human HCT116 cells after 48 hrs by MTT assay; type: functional, cell-based; conditions: HCT-116, 48 h
Summary of the method: (§3)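 MTT assay: cells seeded at 4-8 × 10³ per well, incubated overnight at 37 °C in 5% CO₂, then given fresh medium with graded compound concentrations or equal DMSO for 48 h. MTT (5 mg/mL solution) added for a further 4 h, formazan dissolved in DMSO, absorbance read at 490 nm. Six cancer cell lines tested.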

A549 [12] = assay: Induction of apoptosis in human A549 cells assessed as increase in expression of cleaved caspase 3 at 1 to 2.5 uM after 48 hrs by Western blot analysis; type: functional, cell-based; summary of the method: as §2
A549 [13] = assay: Cell cycle arrest in human A549 cells assessed as accumulation at S phase at 0.5 uM after 36 hrs by propidium iodide staining based flow cytometry (reference value: 30.73%); type: functional
A549 [14] = assay: Induction of apoptosis in human A549 cells assessed as late apoptotic cells at 5 uM after 36 hrs by Annexin V-FITC/propidium iodide staining based FACS analysis (reference value: 0.29%); type: functional; summary of the method: as §1
A549 [15] = assay: Cell cycle arrest in human A549 cells assessed as accumulation at S phase at 1 uM after 36 hrs by propidium iodide staining based flow cytometry (reference value: 30.73%); type: functional
[16] = biological target: DNA topoisomerase 2-alpha (Homo sapiens) (UniProt P11388); assay: Inhibition of human recombinant topoisomerase 2-alpha expressed in Escherichia coli assessed as reduction in enzyme-mediated relaxation of supercoiled pBR322 DNA at 10 to 50 uM after 10 to 15 mins by agarose gel electrophoresis
Sequence of DNA topoisomerase 2-alpha (Homo sapiens) (P11388 whole entry): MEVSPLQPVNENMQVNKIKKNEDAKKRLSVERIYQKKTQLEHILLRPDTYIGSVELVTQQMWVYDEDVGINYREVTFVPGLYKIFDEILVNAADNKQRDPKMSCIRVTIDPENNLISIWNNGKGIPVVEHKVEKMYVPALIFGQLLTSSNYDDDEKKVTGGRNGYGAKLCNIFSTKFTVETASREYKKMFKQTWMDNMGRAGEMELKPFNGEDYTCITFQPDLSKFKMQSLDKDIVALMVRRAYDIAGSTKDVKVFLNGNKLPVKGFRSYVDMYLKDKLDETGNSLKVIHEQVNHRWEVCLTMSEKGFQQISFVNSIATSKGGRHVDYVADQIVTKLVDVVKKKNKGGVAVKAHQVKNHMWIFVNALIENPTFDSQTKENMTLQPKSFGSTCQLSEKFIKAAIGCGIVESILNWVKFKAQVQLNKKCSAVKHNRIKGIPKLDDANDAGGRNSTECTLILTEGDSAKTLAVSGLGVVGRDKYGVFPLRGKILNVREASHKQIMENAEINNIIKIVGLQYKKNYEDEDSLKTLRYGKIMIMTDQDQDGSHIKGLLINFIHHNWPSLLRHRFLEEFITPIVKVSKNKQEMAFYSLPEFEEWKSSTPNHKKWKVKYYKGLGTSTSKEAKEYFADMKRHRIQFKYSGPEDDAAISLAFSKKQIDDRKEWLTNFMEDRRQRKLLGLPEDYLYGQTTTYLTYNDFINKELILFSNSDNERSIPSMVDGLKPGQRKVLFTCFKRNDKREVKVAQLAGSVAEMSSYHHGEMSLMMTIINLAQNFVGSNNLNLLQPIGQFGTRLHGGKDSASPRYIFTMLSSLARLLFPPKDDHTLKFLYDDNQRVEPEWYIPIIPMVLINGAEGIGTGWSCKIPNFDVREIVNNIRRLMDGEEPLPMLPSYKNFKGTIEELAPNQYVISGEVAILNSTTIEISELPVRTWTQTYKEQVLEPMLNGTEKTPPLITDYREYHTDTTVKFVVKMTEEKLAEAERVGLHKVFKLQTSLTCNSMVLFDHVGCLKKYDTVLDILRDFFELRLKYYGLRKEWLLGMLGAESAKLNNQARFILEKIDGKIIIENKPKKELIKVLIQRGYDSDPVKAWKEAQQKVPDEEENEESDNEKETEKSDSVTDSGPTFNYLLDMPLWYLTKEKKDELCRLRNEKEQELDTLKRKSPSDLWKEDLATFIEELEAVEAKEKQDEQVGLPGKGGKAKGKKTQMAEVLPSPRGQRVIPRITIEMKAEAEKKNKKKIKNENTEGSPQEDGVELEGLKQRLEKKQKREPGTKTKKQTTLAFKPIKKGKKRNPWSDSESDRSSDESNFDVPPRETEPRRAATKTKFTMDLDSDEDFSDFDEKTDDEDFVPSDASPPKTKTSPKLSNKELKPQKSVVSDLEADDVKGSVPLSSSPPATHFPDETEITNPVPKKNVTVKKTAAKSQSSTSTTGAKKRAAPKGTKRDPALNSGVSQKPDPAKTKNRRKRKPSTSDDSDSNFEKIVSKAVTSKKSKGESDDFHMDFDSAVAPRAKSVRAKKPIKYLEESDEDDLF
Summary of the method: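 Relaxation of 500 ng supercoiled pBR322 by 1 unit human Topo I or Topo IIα, with or without compound, in 20 µL reaction buffer at 37 °C for 10-15 min. Reactions stopped with loading buffer, run on 0.8% agarose in TAE at 80 V for 30 min. Gels stained with ethidium bromide 2.5 µg/mL and viewed under UV.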

Calf thymus DNA [17] = assay: Binding affinity to calf thymus DNA after 5 mins by UV-vis spectrophotometry; type: nucleic-acid assay; conditions: Bos taurus
Summary of the method: (§4)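 ctDNA at 0-44 µM is added to compound at 10 µM final in Tris-HCl buffer (pH 7.4). UV-vis absorption spectra are recorded after 5 min standing. The binding constant K_b is taken from a plot of absorption data against DNA concentration.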

A549 [18] = assay: Induction of DNA damage in human A549 cells assessed as tail DNA at 5 uM after 24 hrs by propidium iodide staining based comet assay (reference value: 0.02%); type: cell-based
Summary of the method: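 Alkaline comet assay. About 10⁵ A549 cells per well incubated 12 h, then treated 24 h in serum-free medium against a DMSO control. Cells embedded in low-melting agarose, lysed 2 h, alkaline-unwound 0.5 h at 4 °C, electrophoresed at 300 mA for 25 min in the dark. Slides neutralized, PI-stained, 50 random cells scored for % tail DNA.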

A549 [19] = assay: Induction of apoptosis in human A549 cells assessed as early apoptotic cells at 10 uM after 36 hrs by Annexin V-FITC/propidium iodide staining based FACS analysis (reference value: 0.29%); type: functional; summary of the method: as §1
Calf thymus DNA [20] = assay: Binding affinity to calf thymus DNA at 10 uM spectrofluorimetric analysis; type: nucleic-acid assay; conditions: Bos taurus
Summary of the method: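 Compound at 10 µM final in 10 mM Tris-HCl, pH 7.4, titrated with ctDNA at 0-64 µM final. Emission recorded 420-750 nm with excitation at 400 nm using a xenon arc lamp source. Quenching constant K derived by Stern-Volmer fit, F₀/F = 1 + K[Q], where [Q] is the DNA concentration.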

HeLa = assay: Antiproliferative activity against human HeLa cells after 48 hrs by MTT assay; type: functional, cell-based; summary of the method: as §3
MCF7 = assay: Antiproliferative activity against human MCF7 cells after 48 hrs by MTT assay; type: functional, cell-based; conditions: MCF7, 48 h; summary of the method: as §3
Calf thymus DNA [21] = assay: Binding affinity to calf thymus DNA assessed as bathochromic shift at 10 uM after 5 mins by UV-vis spectrophotometry; type: nucleic-acid assay; conditions: Bos taurus; summary of the method: as §4
CCRF-CEM = assay: Antiproliferative activity against human CCRF-CEM cells after 48 hrs by MTT assay; type: functional, cell-based; summary of the method: as §3
A549 [22] = assay: Induction of apoptosis in human A549 cells assessed as early apoptotic cells at 5 uM after 48 hrs by Annexin V-FITC/propidium iodide staining based FACS analysis (reference value: 0.94%); type: functional; summary of the method: as §1
Calf thymus DNA [23] = assay: Binding affinity to calf thymus DNA assessed as hypochromicity change at 10 uM after 5 mins by UV-vis spectrophotometry relative to control; type: nucleic-acid assay; conditions: Bos taurus; summary of the method: as §4

COc1ccc(CNc2c3ccc(Cl)cc3nc3ccc(OC)cc23)cc1
Activity (A549 [1]): 16.52%
Activity (A549 [2]): 88.13%
Activity (A549 [3]): 61.48%
Activity (A549 [4]): Dose-dependent effect
Drug uptake (A549 [5]): Active
Activity (A549 [6]): Active
Activity (A549 [7]): 21.23%
Activity (A549 [8]): 2.14%
Activity (A549 [9]): 62.04%
Activity (A549 [10]): 8.8%
pIC50 [11]: 5.20
Activity (A549 [12]): Active
Activity (A549 [13]): 30.4%
Activity (A549 [14]): 10.47%
Activity (A549 [15]): 29.55%
inhibition [16]: Active
Kb (Calf thymus DNA [17]): 1.68 ×10⁵ /M
Activity (A549 [18]): 52.3%
Activity (A549 [19]): 3.24%
KSV (Calf thymus DNA [20]): 1.02 ×10⁵ /M
pIC50 (HeLa): 5.77
pIC50 (MCF7): 5.16
Activity (Calf thymus DNA [21]): 10 nm
pIC50 (CCRF-CEM): 5.60
Activity (A549 [22]): 4.23%
Activity (Calf thymus DNA [23]): 60%

Reference: ChEMBL document CHEMBL3792296, “Synthesis and antiproliferative activity of 9-benzylamino-6-chloro-2-methoxy-acridine derivatives as potent DNA-binding ligands and topoisomerase II inhibitors” (Eur J Med Chem, 2016)
